Results published in ChEMBL document CHEMBL2176934 (J Med Chem, 2012).
Active and inactive are the calls of the source. The calls are words filed in the database; no cut-off is given here.

Columns and labels:
[1] = Inhibition of LPA-induced proliferation of HLF at 10 uM incubated for 1 hr prior to LPA-challenge measured after 48 hrs by BrdU incorporation assay; type: functional; settings: Homo sapiens
Method in brief: (§1)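 NHLFs (passages 5–9) seeded on collagen I at 5 × 10³ cells/well overnight in complete medium, then starved 24 h in basal medium with 0.1% FBS and 0.1% fatty acid-free BSA. Stimulated with LPA (18:1) 15 μM in the presence of antagonist; proliferation read as BrdU incorporation with a commercial kit.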

[2] = target: T1, Lysophosphatidic acid receptor 1 (Homo sapiens, UniProt Q92633); assay: Antagonist activity at LPA1 in human lung fibroblasts assessed as inhibition of LPA-induced contraction after 18 hrs by 3D collagen gel contraction assay; type: functional
Method in brief: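 NHLFs (healthy nonsmoking donors, passages 5–9) at 2.5 × 10⁵ cells/well, mixed 1:4 with collagen lattice; gels polymerized 2 h at 37 °C, then basal medium with 0.1% FBS, 0.1% fatty acid-free BSA and vehicle or antagonist added. Gels detached, LPA (18:1) 15 μM added; after 18 h, contraction quantified by gel disc weight.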

[3] = Inhibition of LPA-induced proliferation of HLF at 1 uM incubated for 1 hr prior to LPA-challenge measured after 48 hrs by BrdU incorporation assay; type: functional; settings: Homo sapiens; method in brief: as §1
[4] = target: T1, Lysophosphatidic acid receptor 1; assay: Antagonist activity at human recombinant LPA1 expressed in chem-1 cells assessed as inhibition of LPA-induced intracellular calcium mobilization at 30 uM incubated for 30 mins prior to LPA-challenge measured over 100 secs by FLIPR assay; type: functional, cell-based
Method in brief: (§2)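 Calcium-optimized Chem-1 cells stably expressing human LPA1 or LPA3 (parental line with ionomycin as counterscreen), seeded 10,000/well the day before. Calcium-4 dye in HBSS/20 mM HEPES/2.5 mM probenecid loaded 30 min at 37 °C; compound added, 30 min at room temperature in the dark; LPA (18:1) 1 μM final. Peak fluorescence read over 100 s; IC50 from 10-concentration 4-parameter logistic fit, mean of at least three runs.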

[5] = target: Voltage-gated inwardly rectifying potassium channel KCNH2 (Homo sapiens, UniProt Q12809); assay: Inhibition of human ERG
[6] = Inhibition of LPA-induced proliferation of HLF incubated for 1 hr prior to LPA-challenge measured after 48 hrs by BrdU incorporation assay; settings: Homo sapiens
[7] = Inhibition of Cytochrome P450; type: ADME
[8] = test system: Mus musculus; assay: Antifibrosis activity in C57BL6/J mouse assessed as inhibition of LPA-stimulated histamine release at 100 mg/kg, po dosed 2 hrs prior to LPA-challenge by ELISA; type: functional, organism-based; design: dose 100 mg/kg
Method in brief: (§3)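 Male C57BL6/J mice, 7–9 weeks old, given compound orally 2 h before intravenous LPA 100 μg/mouse (in 0.1% fatty acid-free BSA). Killed 3 min after LPA; EDTA plasma histamine measured by ELISA and plasma drug levels by LC/MS. n = 5–8 mice, mean ± SEM; one-way ANOVA with Dunnett's test versus LPA vehicle control.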

[9] = target: T2, Lysophosphatidic acid receptor 3 (Homo sapiens, UniProt Q9UBY5); assay: Antagonist activity at human recombinant LPA3 expressed in chem-1 cells assessed as inhibition of LPA-induced intracellular calcium mobilization incubated for 30 mins prior to LPA-challenge measured over 100 secs by FLIPR assay; type: functional, cell-based; method in brief: as §2
T2 sequence (Q9UBY5 whole entry): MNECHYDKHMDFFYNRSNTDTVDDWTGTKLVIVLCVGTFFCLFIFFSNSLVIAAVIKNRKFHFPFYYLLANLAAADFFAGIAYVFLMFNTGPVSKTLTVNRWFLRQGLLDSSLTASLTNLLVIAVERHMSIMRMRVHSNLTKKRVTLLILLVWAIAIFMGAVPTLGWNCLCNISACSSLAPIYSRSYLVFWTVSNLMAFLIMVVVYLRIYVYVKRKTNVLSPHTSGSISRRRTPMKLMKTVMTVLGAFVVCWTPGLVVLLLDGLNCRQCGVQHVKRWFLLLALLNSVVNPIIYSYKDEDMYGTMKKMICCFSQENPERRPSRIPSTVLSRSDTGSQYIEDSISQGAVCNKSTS

[10] = target: T3, Lysophosphatidic acid receptor 3 (Homo sapiens) (UniProt Q9UBY5); assay: Antagonist activity at human recombinant LPA3 expressed in chem-1 cells assessed as inhibition of LPA-induced intracellular calcium mobilization at 30 uM incubated for 30 mins prior to LPA-challenge measured over 100 secs by FLIPR assay; type: functional, cell-based; method in brief: as §2
T3 sequence (whole entry): T2 sequence (Q9UBY5 whole entry)

[11] = test system: Plasma; assay: Ratio of plasma concentration of AM095 to plasma concentration of compound in C57BL6/J mouse at 100 mg/kg, po dosed 2 hrs prior to LPA-challenge by LC/MS spectrometry; type: ADME, organism-based; design: dose 100 mg/kg, route oral; settings: in vivo; method in brief: as §3

T1 sequence (Q92633 whole entry): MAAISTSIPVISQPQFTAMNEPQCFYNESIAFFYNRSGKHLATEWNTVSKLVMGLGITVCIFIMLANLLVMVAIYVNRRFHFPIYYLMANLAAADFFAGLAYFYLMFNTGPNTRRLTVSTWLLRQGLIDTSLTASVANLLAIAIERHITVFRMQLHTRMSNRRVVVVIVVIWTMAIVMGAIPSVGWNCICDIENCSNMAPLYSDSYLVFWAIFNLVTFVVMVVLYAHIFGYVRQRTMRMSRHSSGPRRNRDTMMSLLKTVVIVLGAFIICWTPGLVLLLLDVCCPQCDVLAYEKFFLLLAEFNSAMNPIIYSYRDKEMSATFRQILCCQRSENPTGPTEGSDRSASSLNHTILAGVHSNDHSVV
Voltage-gated inwardly rectifying potassium channel KCNH2, sequence (Q12809 whole entry): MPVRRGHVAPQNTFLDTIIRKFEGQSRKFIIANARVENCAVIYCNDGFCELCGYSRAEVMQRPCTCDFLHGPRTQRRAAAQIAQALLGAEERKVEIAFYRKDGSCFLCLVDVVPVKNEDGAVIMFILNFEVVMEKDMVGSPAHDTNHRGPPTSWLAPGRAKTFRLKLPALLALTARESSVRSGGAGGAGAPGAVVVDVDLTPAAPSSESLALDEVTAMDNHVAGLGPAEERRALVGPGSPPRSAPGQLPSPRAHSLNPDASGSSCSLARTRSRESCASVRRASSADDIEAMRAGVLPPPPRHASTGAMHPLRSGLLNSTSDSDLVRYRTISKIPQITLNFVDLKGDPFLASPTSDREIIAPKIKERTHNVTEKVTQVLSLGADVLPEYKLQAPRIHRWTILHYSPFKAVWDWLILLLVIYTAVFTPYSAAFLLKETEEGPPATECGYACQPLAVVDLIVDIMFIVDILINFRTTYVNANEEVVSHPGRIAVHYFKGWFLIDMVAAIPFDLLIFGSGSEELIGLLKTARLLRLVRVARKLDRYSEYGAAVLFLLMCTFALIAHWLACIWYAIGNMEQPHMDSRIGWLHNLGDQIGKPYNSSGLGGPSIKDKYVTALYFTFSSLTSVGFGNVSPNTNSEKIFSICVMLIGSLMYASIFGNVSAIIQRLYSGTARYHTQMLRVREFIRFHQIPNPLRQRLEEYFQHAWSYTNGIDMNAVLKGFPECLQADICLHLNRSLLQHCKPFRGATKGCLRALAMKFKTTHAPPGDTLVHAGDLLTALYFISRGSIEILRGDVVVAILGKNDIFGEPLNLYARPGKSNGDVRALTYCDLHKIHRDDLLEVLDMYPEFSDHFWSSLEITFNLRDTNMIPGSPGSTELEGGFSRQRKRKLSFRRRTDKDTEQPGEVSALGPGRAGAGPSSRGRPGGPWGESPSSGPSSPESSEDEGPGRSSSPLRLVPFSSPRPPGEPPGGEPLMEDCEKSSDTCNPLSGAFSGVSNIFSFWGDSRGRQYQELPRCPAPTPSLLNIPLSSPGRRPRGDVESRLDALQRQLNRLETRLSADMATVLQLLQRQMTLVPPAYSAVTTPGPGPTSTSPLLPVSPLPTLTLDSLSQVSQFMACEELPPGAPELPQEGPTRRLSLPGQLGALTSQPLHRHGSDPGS

Row | inhibition [2] | inhibition [4] [%] | inhibition (INH) [7] | IC50 [9] [nM] | Compound | inhibition (INH) [5] | IC50 [6] [nM] | inhibition [8] | also measured
1 |  | > 97 | Not Active |  | C[C@@H](OC(=O)Nc1c(-c2ccccc2F)cnn1C)c1ccccc1Cl | Not Active | 810 |  | inhibition at 1 µM [3]: > 50%
2 |  | > 97 | Not Active | > 30000 | CC(OC(=O)Nc1c(-c2ccccc2)cnn1C)c1ccccc1Cl (racemic) | Not Active |  |  | 

More lines, now with the values behind:

Row | Compound | inhibition [2] | inhibition [4] [%] | inhibition (INH) [7] | IC50 [9] [nM] | inhibition (INH) [5] | IC50 [6] [nM] | inhibition [8] | also measured
3 | Cc1csc2c(N[C@@H](C)CN3CCN(S(=O)(=O)c4ccc(Cl)c(Cl)c4)CC3)ncnc12 | inactive |  |  |  |  |  |  | inhibition at 10 µM [1]: < 50%
4 | Cc1noc(-c2ccc(-c3ccc(CC(=O)O)cc3)cc2)c1NC(=O)O[C@H](C)c1ccccc1 |  |  |  |  |  |  | Active | 
5 | CC(OC(=O)Nc1c(-c2ccc(F)cc2)cnn1C)c1ccccc1Cl (racemic) |  | > 97 | Not Active | > 30000 | Not Active |  |  | 
6 | Cc1nnn(-c2ccc(-c3ccc(C4(C(=O)O)CC4)cc3)cc2)c1NC(=O)O[C@H](C)c1ccccc1 | Dose-dependent effect |  | Not Active |  | Not Active | 4 | Active | inhibition [10]: 20%; Ratio [11]: > 65
